Measurements reported in ChEMBL document CHEMBL4033712, “Synthesis and biological evaluation of new C-12(α/β)-(N-) sulfamoyl-phenylamino-14-deoxy-andrographolide derivatives as potent anti-cancer agents” (Bioorg Med Chem Lett, 2017).

Legend:
Assay type in all cases: functional
[1] = test system: OVCAR-3; assay: Anticancer activity against human OVCAR3 cells assessed as cell growth at 10 uM after 48 hrs by sulforhodamine B assay relative to control; conditions: OVCAR-3, 48 h, read-out: Activity
Method in brief: (§1)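 Single-dose NCI-60 panel screen: compound added at 10 µM and the culture incubated 48 h. The end point was read by protein staining with sulforhodamine B. The value is percent growth of treated cells relative to untreated control cells, reported as a mean graph across the panel.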

[2] = test system: EKVX; assay: Anticancer activity against human EKVX cells assessed as cell growth at 10 uM after 48 hrs by sulforhodamine B assay relative to control; conditions: read-out: Activity; method in brief: as §1
[3] = test system: CCRF-CEM; assay: Anticancer activity against human CCRF-CEM cells assessed as cell growth at 10 uM after 48 hrs by sulforhodamine B assay relative to control; conditions: read-out: Activity; method in brief: as §1
[4] = test system: DU-145; assay: Anticancer activity against human DU145 cells assessed as cell growth at 10 uM after 48 hrs by sulforhodamine B assay relative to control; conditions: DU-145, 48 h, read-out: Activity; method in brief: as §1
[5] = test system: A549; assay: Anticancer activity against human A549/ATCC cells assessed as cell growth at 10 uM after 48 hrs by sulforhodamine B assay relative to control; conditions: A549, 48 h, read-out: Activity; method in brief: as §1
[6] = test system: TK-10; assay: Anticancer activity against human TK10 cells assessed as cell growth at 10 uM after 48 hrs by sulforhodamine B assay relative to control; conditions: TK-10, 48 h, read-out: Activity
Method in brief: (§2)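 NCI-60 single-dose screen: compound added at 10 µM, cultures incubated 48 h. End point by sulforhodamine B protein-binding dye. Value reported as percent growth of treated cells relative to untreated control cells.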

[7] = test system: OVCAR-8; assay: Anticancer activity against human OVCAR8 cells assessed as cell growth at 10 uM after 48 hrs by sulforhodamine B assay relative to control; conditions: OVCAR-8, 48 h, read-out: Activity; method in brief: as §1
[8] = test system: RXF 393; assay: Anticancer activity against human RXF393 cells assessed as cell growth at 10 uM after 48 hrs by sulforhodamine B assay relative to control; conditions: RXF 393, 48 h, read-out: Activity; method in brief: as §1
[9] = test system: HCT-116; assay: Anticancer activity against human HCT116 cells assessed as cell growth at 10 uM after 48 hrs by sulforhodamine B assay relative to control; conditions: HCT-116, 48 h, read-out: Activity; method in brief: as §1
[10] = test system: MOLT-4; assay: Anticancer activity against human MOLT4 cells assessed as cell growth at 10 uM after 48 hrs by sulforhodamine B assay relative to control; conditions: MOLT-4, 48 h, read-out: Activity; method in brief: as §1
[11] = test system: NCI-H522; assay: Anticancer activity against human NCI-H522 cells assessed as cell growth at 10 uM after 48 hrs by sulforhodamine B assay relative to control; conditions: NCI-H522, 48 h, read-out: Activity; method in brief: as §1
[12] = test system: Hs-578T; assay: Anticancer activity against human Hs 578T cells assessed as cell growth at 10 uM after 48 hrs by sulforhodamine B assay relative to control; conditions: read-out: Activity; method in brief: as §1
[13] = test system: HT-29; assay: Anticancer activity against human HT-29 cells assessed as cell growth at 10 uM after 48 hrs by sulforhodamine B assay relative to control; conditions: HT-29, 48 h, read-out: Activity; method in brief: as §1
[14] = test system: U-251; assay: Anticancer activity against human U251 cells assessed as cell growth at 10 uM after 48 hrs by sulforhodamine B assay relative to control; conditions: U-251, 48 h, read-out: Activity; method in brief: as §2
[15] = test system: ACHN; assay: Anticancer activity against human ACHN cells assessed as cell growth at 10 uM after 48 hrs by sulforhodamine B assay relative to control; conditions: read-out: Activity; method in brief: as §1
[16] = test system: SF-268; assay: Anticancer activity against human SF268 cells assessed as cell growth at 10 uM after 48 hrs by sulforhodamine B assay relative to control; conditions: SF-268, 48 h, read-out: Activity; method in brief: as §1
[17] = test system: SK-MEL-2; assay: Anticancer activity against human SK-MEL-2 cells assessed as cell growth at 10 uM after 48 hrs by sulforhodamine B assay relative to control; conditions: SK-MEL-2, 48 h, read-out: Activity; method in brief: as §1
[18] = test system: SK-MEL-5; assay: Anticancer activity against human SK-MEL-5 cells assessed as cell growth at 10 uM after 48 hrs by sulforhodamine B assay relative to control; conditions: SK-MEL-5, 48 h, read-out: Activity; method in brief: as §1
[19] = test system: SNB-75; assay: Anticancer activity against human SNB75 cells assessed as cell growth at 10 uM after 48 hrs by sulforhodamine B assay relative to control; conditions: SNB-75, 48 h, read-out: Activity; method in brief: as §2
[20] = test system: UO-31; assay: Anticancer activity against human UO31 cells assessed as cell growth at 10 uM after 48 hrs by sulforhodamine B assay relative to control; conditions: UO-31, 48 h, read-out: Activity; method in brief: as §2
[21] = test system: M14; assay: Anticancer activity against human M14 cells assessed as cell growth at 10 uM after 48 hrs by sulforhodamine B assay relative to control; conditions: M14, 48 h, read-out: Activity; method in brief: as §1
[22] = test system: PC-3; assay: Anticancer activity against human PC3 cells assessed as cell growth at 10 uM after 48 hrs by sulforhodamine B assay relative to control; conditions: PC-3, 48 h, read-out: Activity; method in brief: as §1
[23] = test system: SR; assay: Anticancer activity against human SR cells assessed as cell growth at 10 uM after 48 hrs by sulforhodamine B assay relative to control; conditions: read-out: Activity; method in brief: as §2
[24] = test system: OVCAR-5; assay: Anticancer activity against human OVCAR5 cells assessed as cell growth at 10 uM after 48 hrs by sulforhodamine B assay relative to control; conditions: OVCAR-5, 48 h, read-out: Activity; method in brief: as §1
[25] = test system: MDA-MB-231; assay: Anticancer activity against human MDA-MB-231 cells assessed as cell growth at 10 uM after 48 hrs by sulforhodamine B assay relative to control; conditions: MDA-MB-231, 48 h, read-out: Activity; method in brief: as §1
[26] = test system: IGROV-1; assay: Anticancer activity against human IGROV1 cells assessed as cell growth at 10 uM after 48 hrs by sulforhodamine B assay relative to control; conditions: IGROV-1, 48 h, read-out: Activity; method in brief: as §1
[27] = test system: BT-549; assay: Anticancer activity against human BT549 cells assessed as cell growth at 10 uM after 48 hrs by sulforhodamine B assay relative to control; conditions: BT-549, 48 h, read-out: Activity; method in brief: as §1
[28] = test system: A498; assay: Anticancer activity against human A498 cells assessed as cell growth at 10 uM after 48 hrs by sulforhodamine B assay relative to control; conditions: A498, 48 h, read-out: Activity; method in brief: as §1
[29] = test system: UACC-62; assay: Anticancer activity against human UACC62 cells assessed as cell growth at 10 uM after 48 hrs by sulforhodamine B assay relative to control; conditions: UACC-62, 48 h, read-out: Activity; method in brief: as §2
[30] = test system: Malme-3M; assay: Anticancer activity against human MALME-3M cells assessed as cell growth at 10 uM after 48 hrs by sulforhodamine B assay relative to control; conditions: read-out: Activity; method in brief: as §1
[31] = test system: HL-60(TB); assay: Anticancer activity against human HL-60(TB) cells assessed as cell growth at 10 uM after 48 hrs by sulforhodamine B assay relative to control; conditions: HL-60, 48 h, read-out: Activity
Method in brief: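 NCI-60 human tumour panel single-dose screen: cells exposed to 10 µM compound for 48 h. Growth end point read with sulforhodamine B protein-binding dye. Expressed as percent growth of treated cells versus untreated control cells.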

C=C1CC[C@@H]2[C@](C)(COC(C)=O)[C@H](OC(C)=O)CC[C@@]2(C)[C@H]1CC(Nc1ccc(S(=O)(=O)Nc2nc(C)cc(C)n2)cc1)C1=CCOC1=O (stereo partly specified)
growth at 10 µM [1]: 44.8% | growth at 10 µM [2]: 74.5% | growth at 10 µM [3]: 2.96% | growth at 10 µM [4]: 82.3% | growth at 10 µM [5]: 65.3% | growth at 10 µM [6]: 111% | growth at 10 µM [7]: 62% | growth at 10 µM [8]: 85.1% | growth at 10 µM [9]: 39.2% | growth at 10 µM [10]: 24.6% | growth at 10 µM [11]: 22% | growth at 10 µM [12]: 99.8% | growth at 10 µM [13]: 46.2% | growth at 10 µM [14]: 48.2% | growth at 10 µM [15]: 71.6% | growth at 10 µM [16]: 93.3% | growth at 10 µM [17]: 88.5% | growth at 10 µM [18]: 74.2% | growth at 10 µM [19]: 44.6% | growth at 10 µM [20]: 71.2% | growth at 10 µM [21]: 63.8% | growth at 10 µM [22]: 65.2% | growth at 10 µM [23]: 22.2% | growth at 10 µM [24]: 103% | growth at 10 µM [25]: 107% | growth at 10 µM [26]: 81.5% | growth at 10 µM [27]: 71.9% | growth at 10 µM [28]: 85.3% | growth at 10 µM [29]: 32.9% | growth at 10 µM [30]: 96.3% | growth at 10 µM [31]: 21.7%
